The values below come from ChEMBL document CHEMBL1157059, “Eremophilane-type sesquiterpenes from the fungus Xylaria sp. BCC 21097” (J Nat Prod, 2010).

In brackets after ≈: the same amount, converted by molar mass.

For one experiment, the system named is Plasmodium falciparum. In words: Antimalarial activity against Plasmodium falciparum K1 after 18 hrs by [G-3H]hypoxanthine uptake assay. Format: functional, organism-based. The conditions noted are these: K1, 18 h. A digest of the protocol:
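Plasmodium falciparum K1, a multidrug-resistant strain, tested by the microculture radioisotope technique.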

A further experiment deals with MCF7. The experiment is described as follows: Cytotoxicity against human MCF7 cells after 45 hrs by resazurin microplate assay. In kind it is functional, cell-based. The settings on record: MCF7, 45 h. A digest of the protocol:
(§1)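 Human cancer cell panel in the resazurin microplate assay: KB (oral epidermoid carcinoma), MCF-7 (breast cancer) and NCI-H187 (small-cell lung cancer).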

The subject of a further experiment is Vero. The experiment is described as follows: Cytotoxicity against african green monkey Vero cells by green fluorescent protein microplate assay. Format: cell-based. The conditions noted are these: Chlorocebus sabaeus. The gist of the method:
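Vero cells (African green monkey kidney […]) tested in the green fluorescent protein microplate assay (GFPMA), the same format the paper used for Mycobacterium tuberculosis H37Ra.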

For another experiment, the system named is NCI-H187. In words: Cytotoxicity against human NCI-H187 cells after 45 hrs by resazurin microplate assay. In kind it is functional, cell-based. The conditions noted are these: NCI-H187, 45 h. A digest of the protocol: as §1
Background: Alamar Blue is a resazurin reagent that responds to reducing activity.

The test system of experiment [1] is Mycobacterium tuberculosis. The experiment is described as follows: Antituberculosis activity against Mycobacterium tuberculosis H37Ra by green fluorescent protein microplate assay. In kind it is functional.
The subject of a further experiment is KB. The experiment is described as follows: Cytotoxicity against human KB cells after 45 hrs by resazurin microplate assay. In kind it is functional, cell-based. The gist of the method:
as §1

Another experiment concerns Candida albicans. The experiment is described as follows: Antifungal activity against Candida albicans after 45 hrs by resazurin microplate assay. In kind it is functional, organism-based.

On to `CC1=C2C[C@]3(C)[C@@H](C)CC[C@@H](O)[C@@]3(O)C[C@H]2OC1=O` [MAIRETOLIDE F], for which the concentration for half-maximal inhibition (IC50) was over 38 µM with Plasmodium falciparum; over 188 µM with MCF7; over 188 µM in the experiment with Vero; over 188 µM with NCI-H187; over 188 µM in the experiment on KB; over 188 µM in the experiment with Candida albicans. Further, in experiment [1], the MIC is over 188 µM.
`C=C1C(=O)O[C@@H]2C[C@]3(O)[C@H](O)CC[C@H](C)[C@@]3(C)C[C@]12O`: the IC50 in the experiment with Plasmodium falciparum is over 35 µM; in the experiment with MCF7, 15 µM; in the experiment on Vero, 8.5 µM; with NCI-H187, 7.2 µM; with KB, 5 µM; in the experiment with Candida albicans, over 177 µM. The compound also displayed an MIC in experiment [1] of over 177 µM.
With `C=C1C(=O)O[C@@H]2C[C@]3(O)[C@H](OC)CC[C@H](C)[C@@]3(C)C[C@]12O`, the IC50 in the experiment on Plasmodium falciparum is 8.1 µM; in the experiment with MCF7, 15 µM; with Vero, 3.9 µM; in the experiment with NCI-H187 it was 3.8 µM; in the experiment on KB, 21 µM; in the experiment with Candida albicans it was over 169 µM. The same compound returned a minimum inhibitory concentration (MIC) in experiment [1] of 42 µM (≈ 12.4 µg/mL).
For `C=C1C(=O)O[C@@H]2C[C@]34O[C@H]3CC[C@H](C)[C@@]4(C)C[C@]12O`, the IC50 in the experiment with Plasmodium falciparum amounted to 13 µM; with MCF7, 10 µM; in the experiment with Vero it was 9.4 µM; with NCI-H187, 5.8 µM; in the experiment on KB it was 10 µM; in the experiment with Candida albicans, 7.8 µM. In experiment [1], this compound displayed a minimal inhibitory concentration (MIC) of 47 µM (≈ 12.4 µg/mL).
In the case of `C[C@H]1CC[C@@H]2O[C@@]23C[C@H]2OC(=O)C(CO)=C2C[C@]13C`, the IC50 in the experiment on Plasmodium falciparum is over 38 µM; in the experiment on MCF7, over 189 µM; with Vero, over 189 µM; with NCI-H187, over 189 µM; in the experiment with KB it was over 189 µM; in the experiment with Candida albicans, over 189 µM. The compound further returned an MIC in experiment [1] of over 189 µM.

Broadly, the IC50 is the concentration needed to halve the response being measured. As a reminder, the MIC is the smallest concentration in the dilution series that meets the test's criterion for growth inhibition.
